Results on 15 molecules are retold here after ChEMBL document CHEMBL4257595, “Improving the Selectivity of PACE4 Inhibitors through Modifications of the P1 Residue” (J Med Chem, 2018).

pIC50, pKi: −log10 of the molar value. Activity calls are given as the source filed them. Square brackets hold non-standard residues; d marks the D form. Peptide text beside a SMILES is read from it. * marks the point of attachment. NH(4-amidinobenzyl) = N=C(N)c1ccc(CN*)cc1

Series [1] concerns the target T1, Proprotein convertase subtilisin/kexin type 6 (Homo sapiens, UniProt P29122).
T1 sequence (P29122 whole entry): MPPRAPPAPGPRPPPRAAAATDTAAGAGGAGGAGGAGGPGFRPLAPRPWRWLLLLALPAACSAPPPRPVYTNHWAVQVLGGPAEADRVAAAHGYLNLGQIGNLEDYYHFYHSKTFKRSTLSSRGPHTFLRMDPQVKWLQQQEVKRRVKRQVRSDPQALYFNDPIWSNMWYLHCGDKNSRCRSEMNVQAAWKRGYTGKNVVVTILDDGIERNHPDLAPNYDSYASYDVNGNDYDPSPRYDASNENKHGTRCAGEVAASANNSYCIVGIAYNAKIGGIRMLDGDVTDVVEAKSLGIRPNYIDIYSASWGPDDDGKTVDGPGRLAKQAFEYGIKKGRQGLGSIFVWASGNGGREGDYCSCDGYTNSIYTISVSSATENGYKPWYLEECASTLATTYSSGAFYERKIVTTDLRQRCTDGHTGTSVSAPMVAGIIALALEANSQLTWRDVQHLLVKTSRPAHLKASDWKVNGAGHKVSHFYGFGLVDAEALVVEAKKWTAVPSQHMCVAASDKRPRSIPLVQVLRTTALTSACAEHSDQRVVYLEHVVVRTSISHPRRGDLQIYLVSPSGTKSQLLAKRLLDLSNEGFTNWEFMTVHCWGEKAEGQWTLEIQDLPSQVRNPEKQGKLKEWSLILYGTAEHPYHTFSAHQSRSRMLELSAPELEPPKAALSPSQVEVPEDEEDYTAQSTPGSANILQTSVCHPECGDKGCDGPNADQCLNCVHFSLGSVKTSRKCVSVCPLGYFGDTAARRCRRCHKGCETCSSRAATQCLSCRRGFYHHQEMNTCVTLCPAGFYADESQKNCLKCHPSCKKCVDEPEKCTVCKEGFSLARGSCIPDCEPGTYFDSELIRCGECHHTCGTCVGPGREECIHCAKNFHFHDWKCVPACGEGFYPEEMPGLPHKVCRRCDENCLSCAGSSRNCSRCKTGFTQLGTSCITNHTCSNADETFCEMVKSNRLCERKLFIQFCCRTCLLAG
Nature of the series: Inhibition of recombinant human PACE4 using pGlu-Arg-Thr-Lys-Arg-AMC peptide as substrate by spectrofluorometry.

Series [2] deals with DU-145. Briefly: Antiproliferative activity against human DU145 cells after 72 hrs by MTT assay. The following applies: for pIC50: Homo sapiens, DU-145, 72 h, read-out: IC50; for IC50: du-145. It counts as functional, cell-based. The essentials:
(§1)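 MTT proliferation read-out. DU145 cultured in RPMI-1640 with 5% FBS; LNCaP cultured in RPMI-1640 with 10% FBS. IC50 calculated from dose-response curves.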

The next series concerns the target Furin (Homo sapiens, UniProt P09958). Briefly: Inhibition of recombinant human furin using pGlu-Arg-Thr-Lys-Arg-AMC peptide as substrate by spectrofluorometry. The essentials: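 Recombinant human furin at 0.54 nM (Km 5.040 µM) in 100 mM Hepes pH 7.5, 1 mM CaCl2, 1 mM β-mercaptoethanol and 1.8 mg/mL BSA. Substrate pGlu-RTKR-AMC at 100 µM per well. Fluorescence read at ex 370 / em 460 nm. Ki derived by Cheng-Prusoff.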

For another series, the species on record is Homo sapiens. Briefly: Selectivity ratio of Ki for recombinant human furin to Ki for recombinant human PACE4. The essentials: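 Ratio of Ki values. Furin Ki measured at 0.54 nM enzyme in Hepes pH 7.5; PACE4 Ki measured at 20.18 nM enzyme in Bis-Tris pH 6.5. Both used 100 µM pGlu-RTKR-AMC with fluorescence at ex 370 / em 460 nm, and Ki came from Cheng-Prusoff (Morrison's equation for one PACE4 value).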

Series [3] relates to LNCaP. Nature of the series: Antiproliferative activity against human LNCAP cells after 72 hrs by MTT assay. To be noted: for pIC50: Homo sapiens, LNCaP, 72 h, read-out: IC50; for IC50: lncap. It counts as functional, cell-based. An outline of the steps:
as §1
(In general: Tetrazolium dyes change colour on reduction, which living cells bring about.)

Series [4] relates to LNCaP. Nature of the series: Antiproliferative activity against human LNCAP cells at <150 uM after 72 hrs by MTT assay. Format: functional, cell-based. An outline of the steps: (§2)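 Doses tested up to 150 µM. MTT read-out on DU145 (RPMI-1640, 5% FBS) or LNCaP (RPMI-1640, 10% FBS).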
In series [5] the test system is DU-145. Nature of the series: Antiproliferative activity against human DU145 cells at <150 uM after 72 hrs by MTT assay. It counts as functional, cell-based. The essentials: as §2
A short description of series [6]: Half life in human plasma. It counts as ADME, cell-free.
The nature of series [7]: Drug uptake in human DU145 cells at 1 uM after 48 hrs using FITC-labeled compounds by propidium iodide/ trypan blue-dual staining based flow cytometry. It counts as ADME, cell-based. The following applies: du-145, 1 h, in the assay text read “1 hr” for “48 hrs”. The essentials:
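DU145 cells plated at 200000 per 100 mm dish and grown 48 h at 37 °C. FITC-labelled analogue added at 1 µM for 1 h at 37 °C. Cells harvested with 0.05% trypsin and washed in PBS. PI added at 10 µg/mL final just before acquisition. A parallel set was quenched with 0.04% trypan blue. Flow cytometry on ≥10000 events with 488/638 nm lasers.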
(In general: Flow cytometry measures light scatter and fluorescence of single cells or particles in a stream.)

Chain of Furin (P09958 whole entry): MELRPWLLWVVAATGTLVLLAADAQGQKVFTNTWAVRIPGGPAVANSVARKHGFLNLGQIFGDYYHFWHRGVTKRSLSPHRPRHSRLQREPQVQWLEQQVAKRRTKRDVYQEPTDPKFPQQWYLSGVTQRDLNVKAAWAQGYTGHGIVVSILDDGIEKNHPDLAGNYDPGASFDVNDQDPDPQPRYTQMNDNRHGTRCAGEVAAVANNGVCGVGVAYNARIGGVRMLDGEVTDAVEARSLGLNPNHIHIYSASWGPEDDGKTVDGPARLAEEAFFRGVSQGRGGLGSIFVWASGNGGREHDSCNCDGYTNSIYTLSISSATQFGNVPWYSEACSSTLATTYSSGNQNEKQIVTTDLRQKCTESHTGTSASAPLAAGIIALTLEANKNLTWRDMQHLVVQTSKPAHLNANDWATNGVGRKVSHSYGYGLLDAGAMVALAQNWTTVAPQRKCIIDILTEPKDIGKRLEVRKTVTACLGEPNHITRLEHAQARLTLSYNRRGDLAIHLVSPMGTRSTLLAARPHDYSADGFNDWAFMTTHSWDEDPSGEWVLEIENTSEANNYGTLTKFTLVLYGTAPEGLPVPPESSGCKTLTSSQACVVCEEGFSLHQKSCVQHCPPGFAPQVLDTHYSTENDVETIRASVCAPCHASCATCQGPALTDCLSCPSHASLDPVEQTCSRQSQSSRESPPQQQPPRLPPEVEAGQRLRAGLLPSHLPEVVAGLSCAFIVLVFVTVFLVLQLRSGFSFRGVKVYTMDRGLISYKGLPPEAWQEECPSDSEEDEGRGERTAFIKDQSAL

For the molecule `CC(=O)N[C@H](CC(C)C)C(=O)N[C@@H](CC(C)C)C(=O)N[C@@H](CC(C)C)C(=O)N[C@@H](CC(C)C)C(=O)N[C@@H](CCCNC(=N)N)C(=O)N[C@H](C(=O)N[C@@H](CCCCN)C(=O)NCCc1ccc(C(=N)N)cc1)C(C)C`, the pKi (in general, −log10 of the Ki, conventionally taken in molar units) is 7.77 in series [1] and 7.39 at Furin. Besides, the pIC50 in the series with DU-145 [2] and in the series with LNCaP [3] was 4.10 in each case. In the series listed under Homo sapiens, the Ratio Ki came to 2.
As for `CC(=O)N[C@H](CC(C)C)C(=O)N[C@@H](CC(C)C)C(=O)N[C@@H](CC(C)C)C(=O)N[C@@H](CC(C)C)C(=O)N[C@@H](CCCNC(=N)N)C(=O)N[C@H](C(=O)N[C@@H](CCCCN)C(=O)NC/C=C/CNC(=N)N)C(C)C`, the pKi in series [1] was 7.89; on Furin, 7.42. Moreover, the pIC50 – broadly, −log10 of the IC50, conventionally taken in molar units – with DU-145 [2] is 4.40; with LNCaP [3], 3.68. In the series filed under Homo sapiens, the Ratio Ki came out at 3.
With `CC(=O)N[C@H](CC(C)C)C(=O)N[C@@H](CC(C)C)C(=O)N[C@@H](CC(C)C)C(=O)N[C@@H](CC(C)C)C(=O)N[C@@H](CCCNC(=N)N)C(=O)N[C@H](C(=O)N[C@@H](CCCCN)C(=O)N[C@H](CO)CCCNC(=N)N)C(C)C`, the result in the series on LNCaP [4] and in the series with DU-145 [5] was inactive. Moreover, the pKi was 6.72 in series [1] and 6.60 on Furin.
As for `CC(=O)N[C@H](CC(C)C)C(=O)N[C@@H](CC(C)C)C(=O)N[C@@H](CC(C)C)C(=O)N[C@@H](CC(C)C)C(=O)N[C@@H](CCCNC(=N)N)C(=O)N[C@H](C(=O)N[C@@H](CCCCN)C(=O)NCC#CCNC(=N)N)C(C)C`, the pKi is 7.49 in [1] and 7.22 at Furin. Further, the pIC50 was 3.96 in the series with DU-145 [2] and 3.90 with LNCaP [3]. Further, the Ratio Ki in the series listed under Homo sapiens worked out at 2.
Turning to `CC(=O)N[C@H](CC(C)C)C(=O)N[C@@H](CC(C)C)C(=O)N[C@@H](CC(C)C)C(=O)N[C@@H](CC(C)C)C(=O)N[C@@H](CCCNC(=N)N)C(=O)N[C@H](C(=O)N[C@@H](CCCCN)C(=O)NCc1ccc2c(N)n[nH]c2c1)C(C)C`, the pKi in [1] is 6.15; at Furin it was 6.08. For the same molecule, the IC50 result with DU-145 [2] and with LNCaP [3] was “Nd(Insoluble)” throughout. Further, the Ratio Ki in the series listed under Homo sapiens turned out to be 1.
Consider `CC(=O)N[C@H](CC(C)C)C(=O)N[C@@H](CC(C)C)C(=O)N[C@@H](CC(C)C)C(=O)N[C@@H](CC(C)C)C(=O)N[C@@H](CCCNC(=N)N)C(=O)N[C@H](C(=O)N[C@@H](CCCCN)C(=O)NCc1ccc(C(=N)N)nc1)C(C)C`, for which the negative logarithm of the Ki (pKi) was 8.59 in series [1] and 7.67 at Furin. The values for the pIC50 in the series on DU-145 [2] and in the series on LNCaP [3] were 3.89 and 3.85, respectively. For the same molecule, in the series filed under Homo sapiens, the Ratio Ki was 8.
The matching figures for `CC(=O)N[C@H](CC(C)C)C(=O)N[C@@H](CC(C)C)C(=O)N[C@@H](CC(C)C)C(=O)N[C@@H](CC(C)C)C(=O)N[C@@H](CCCNC(=N)N)C(=O)N[C@H](C(=O)N[C@@H](CCCCN)C(=O)NCc1ccc(C(=N)N)c(O)c1)C(C)C`: 7.28, 6.62, 4.30, 3.95 and 5.
As to `CC(=O)N[C@H](CC(C)C)C(=O)N[C@@H](CC(C)C)C(=O)N[C@@H](CC(C)C)C(=O)N[C@@H](CC(C)C)C(=O)N[C@@H](CCCNC(=N)N)C(=O)N[C@H](C(=O)N[C@@H](CCCCN)C(=O)N[C@@H](CCCNC(=N)N)C(N)=O)C(C)C`, in the series filed under Homo sapiens, the Ratio Ki is 32.
As for `CC(=O)N[C@H](CC(C)C)C(=O)N[C@@H](CC(C)C)C(=O)N[C@@H](CC(C)C)C(=O)N[C@@H](CC(C)C)C(=O)N[C@@H](CCCNC(=N)N)C(=O)N[C@H](C(=O)N[C@@H](CCCCN)C(=O)NCc1ccc(C(=N)N)cc1)C(C)C` (Ac-[dL]LLLRVK-{NH(4-amidinobenzyl)}), the Ratio Ki in the series filed under Homo sapiens is 2.
Regarding `CC(=O)N[C@H](CC(C)C)C(=O)N[C@@H](CC(C)C)C(=O)N[C@@H](CC(C)C)C(=O)N[C@@H](CC(C)C)C(=O)N[C@@H](CCCNC(=N)N)C(=O)N[C@H](C(=O)N[C@@H](CCCCN)C(=O)NCc1ccc(C(=N)N)c(N)c1)C(C)C`, the pKi in [1] was 7.85; on Furin it was 7.22. The pIC50 in the series with DU-145 [2] was 4.21; in the series with LNCaP [3], 4.24. In the series listed under Homo sapiens, the Ratio Ki came to 4.
Take `CC(=O)N[C@H](CC(C)C)C(=O)N[C@@H](CC(C)C)C(=O)N[C@@H](CC(C)C)C(=O)N[C@@H](CC(C)C)C(=O)N[C@@H](CCCNC(=N)N)C(=O)N[C@H](C(=O)N[C@@H](CCCCN)C(=O)NCc1ccc2c(N)noc2c1)C(C)C`: the pKi in series [1] was 6.30; at Furin, 6.21. The IC50 result in the series on DU-145 [2] and in the series on LNCaP [3] was “Nd(Insoluble)” in each case. Further, in the series filed under Homo sapiens, the Ratio Ki came to 1.
`CC(=O)N[C@H](CC(C)C)C(=O)N[C@@H](CC(C)C)C(=O)N[C@@H](CC(C)C)C(=O)N[C@@H](CC(C)C)C(=O)N[C@@H](CCCNC(=N)N)C(=O)N[C@H](C(=O)N[C@@H](CCCCN)C(=O)NCc1c(F)c(F)c(C(=N)N)c(F)c1F)C(C)C`: the pKi in series [1] is 6.62; on Furin it was 6.22. Further, the figures for the pIC50 in the series on DU-145 [2] and in the series with LNCaP [3] were 4.16 and 3.64, respectively. Also, the Ratio Ki in the series filed under Homo sapiens was found to be 2.
With Ac-LLLLRVKR-NH2, the pIC50 in the series on DU-145 [2] is 4.60; with LNCaP [3], 4.35. In addition, in series [6], the half-life (usually the time needed for the level to fall by half in the phase considered) is 1.7 h.
`CC(C)C[C@H](NC(=O)[C@H](CC(C)C)NC(=O)[C@H](CC(C)C)NC(=O)[C@@H](CC(C)C)NC(=O)CCN)C(=O)N[C@@H](CCCNC(=N)N)C(=O)N[C@H](C(=O)N[C@@H](CCCCN)C(=O)NCc1ccc(C(=N)N)nc1)C(C)C`: the Drug uptake entry in [7] is “Active”.
Consider `CC(C)C[C@H](NC(=O)[C@H](CC(C)C)NC(=O)[C@H](CC(C)C)NC(=O)[C@@H](CC(C)C)NC(=O)CCN)C(=O)N[C@@H](CCCNC(=N)N)C(=O)N[C@H](C(=O)N[C@@H](CCCCN)C(=O)NCc1ccc(C(=N)N)cc1)C(C)C`, for which the Drug uptake result in [7] is “Active”.
